In series [1] the test system is Influenza A virus. The series can be described thus: Antiviral activity against Influenza A virus A/hanfang/359/95(H3N2) infected in MDCK cells assessed as inhibition of virus-induced cytopathicity after 40 hrs. Format: functional, organism-based. An outline of the steps: (§1)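 CPE reduction in MDCK cells: cells grown 24 h at 37 °C, 5% CO2, then infected and held 2 h at 37 °C before the inoculum was removed. Threefold serial drug dilutions (8 levels from 20 mg/mL DMSO stocks) were added and incubated 40 h at 37 °C. CPE inhibition was scored against cell and virus controls to give IC50. Ribavirin and oseltamivir were the controls.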
(Cytopathic effects are the visible damage that an infection or toxin causes in cultured cells.)

Series [2] relates to Influenza A virus. The series can be described thus: Antiviral activity against Influenza A virus (A/FM/1/1947(H1N1)) infected in MDCK cells assessed as inhibition of virus-induced cytopathicity after 40 hrs. As to conditions: A/Fort Monmouth/1/1947(H1N1). It counts as functional, organism-based. The procedure, abridged: as §1
A short description of series [3]: Selectivity index, ratio of TC50 for MDCK cells to IC50 for Influenza A virus (A/FM/1/1947(H1N1)). It counts as toxicity, cell-based. As to conditions: dog, read-out: Selectivity Index. The procedure, abridged: (§2)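 Selectivity index = TC50 (MDCK, 48 h visual cytotoxicity) / IC50 from the 40 h CPE-inhibition assay for the given strain.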
Series [4] can be described thus: Selectivity index, ratio of TC50 for MDCK cells to IC50 for Influenza B virus jifang/13/97. Format: toxicity, cell-based. As to conditions: dog, read-out: Selectivity Index. An outline of the steps: as §2
The nature of series [5]: Cytotoxicity against MDCK cells after 48 hrs. Format: cell-based, Canis lupus familiaris. As to conditions: dog, read-out: TC50. An outline of the steps: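 MDCK cells seeded at 25000 per well and cultured 24 h at 37 °C, 5% CO2. Threefold dilutions were added to the monolayer and culture continued 48 h. Cytopathic changes were recorded by observation, and TC50 was calculated by the Reed & Muench method.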

For series [6], the system named is Influenza B virus. The series can be described thus: Antiviral activity against Influenza B virus jifang/13/97 infected in MDCK cells assessed as inhibition of plaque formation after 3 to 4 days by crystal violet staining-based assay. It counts as functional, organism-based. As to conditions: jifang/13/97, MDCK. The procedure, abridged:
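Plaque reduction: MDCK monolayers in 12-well plates were PBS-washed and infected with influenza B in trypsin-free maintenance medium for 2 h at 37 °C, 5% CO2. Inoculum was removed and the cells washed three times. A 1.5% agarose/MEM overlay with trypsin (2 μg/ml) and drug was added. After 3-4 days, crystal violet (0.5%) plaque counts against no-drug wells gave IC50 by Reed & Muench. Ribavirin was the control.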

Series [7] concerns Influenza B virus. Kind of series: Antiviral activity against Influenza B virus jifang/13/97 infected in MDCK cells assessed as inhibition of virus-induced cytopathicity after 40 hrs. Format: functional, organism-based. To be noted: jifang/13/97, MDCK. An outline of the steps: as §1
A short description of series [8]: Selectivity index, ratio of TC50 for MDCK cells to IC50 for Influenza A virus A/hanfang/359/95(H3N2). To be noted: dog, read-out: Selectivity Index. Format: toxicity, cell-based. An outline of the steps: as §2
Series [9] in a line: Selectivity index, ratio of TC50 for MDCK cells to IC50 for Influenza A virus (A/Tianjinjinnan/15/2009/H1N1). Format: toxicity, cell-based. As to conditions: dog, read-out: Selectivity Index. The procedure, abridged: as §2
Series [10] concerns Influenza B virus. The series can be described thus: Ratio of ribavirin IC50 to compound IC50 for Influenza B virus jifang/13/97 infected in MDCK cells. It counts as functional.

In brackets after ≈: the same amount, converted by molar mass. Bounds are passed on as bounds.

One may read the IC50 as the midpoint of a concentration-inhibition curve.

With `C=C(C(=O)OCc1cn(C2C=CCCC2)nn1)[C@@H]1CC[C@H](C)[C@@H]2CC(=O)C(C)=C2C1` (some centres not stated), the IC50 with Influenza A virus [1] was above 7.41 µg/mL; in the series with Influenza A virus [2], 2.82 µg/mL (≈ 6.89 µM); with Influenza B virus [6] it was 3.28 µg/mL (≈ 8.01 µM); with Influenza B virus [7] it was at least 5.14 µg/mL. Besides, the selectivity ratio in series [3] is 8; in series [4], at least 4.3. Besides, the CC50 at 48 h in series [5] is 22.2 µg/mL (≈ 54.3 µM).

Consider `C=C(C(=O)OCc1cn(C2CCCCC2)nn1)[C@@H]1CC[C@H](C)[C@@H]2CC(=O)C(C)=C2C1`, for which the results for the IC50 in the series with Influenza A virus [1], in the series on Influenza A virus [2] and with Influenza B virus [7] were at least 66.7 µg/mL, 66.7 µg/mL (≈ 162 µM) and 18.5 µg/mL (≈ 45 µM), respectively. The selectivity ratio in series [3] was 1.73; in series [4], 6.5; in [8], at least 1.73; in series [9], 1.98. The CC50 at 48 h in [5] was 115 µg/mL (≈ 281 µM).

`C=C(C(=O)OCc1cn(Cc2ccccc2F)nn1)[C@@H]1CC[C@H](C)[C@@H]2CC(=O)C(C)=C2C1`: the IC50 was above 22.2 µg/mL in the series with Influenza A virus [1], above 22.2 µg/mL in the series with Influenza A virus [2], 0.91 µg/mL (≈ 2.08 µM) in the series with Influenza B virus [6] and 2.26 µg/mL (≈ 5.17 µM) in the series on Influenza B virus [7]. In series [4], the selectivity ratio worked out at 29.7. Further, the CC50 at 48 h in [5] worked out at 66.7 µg/mL (≈ 152 µM). For the same molecule, the “Ratio IC50” value with Influenza B virus [10] is above 4.

`C=C(C(=O)NCc1cn(Cc2ccccc2Cl)nn1)[C@@H]1CC[C@H](C)[C@@H]2CC(=O)C(C)=C2C1`: the IC50 in the series with Influenza A virus [1] is above 7.41 µg/mL; in the series on Influenza A virus [2], above 7.41 µg/mL; with Influenza B virus [6] it was 0.21 µg/mL (≈ 0.464 µM); in the series with Influenza B virus [7], 1.71 µg/mL (≈ 3.77 µM). The selectivity ratio in [4] was 22.5. In [5], the CC50 at 48 h was 38.5 µg/mL (≈ 85 µM). In addition, in the series with Influenza B virus [10], the “Ratio IC50” value is listed as above 4.

Regarding `C=C(C(=O)NCc1cn(Cc2ccc(F)cc2)nn1)[C@@H]1CC[C@H](C)[C@@H]2CC(=O)C(C)=C2C1`, the IC50 in the series with Influenza A virus [1] was above 66.7 µg/mL; with Influenza A virus [2], at least 66.7 µg/mL; in the series with Influenza B virus [6], 0.73 µg/mL (≈ 1.67 µM); in the series on Influenza B virus [7], 3.92 µg/mL (≈ 8.98 µM). In addition, the selectivity ratio in series [4] is 43.8. Besides, the CC50 at 48 h in series [5] is 116 µg/mL (≈ 265 µM). The “Ratio IC50” value in the series on Influenza B virus [10] is above 4.

Consider `C=C(C(=O)NCc1cn(Cc2ccc(Cl)c(Cl)c2)nn1)[C@@H]1CC[C@H](C)[C@@H]2CC(=O)C(C)=C2C1`, for which the IC50 with Influenza A virus [1] was 17.5 µg/mL (≈ 35.9 µM); in the series on Influenza A virus [2], at least 17.2 µg/mL; in the series on Influenza B virus [7], 6.79 µg/mL (≈ 13.9 µM). The selectivity ratio in series [4] came out at 9.9; in series [8], 4.1; in series [9], 3. Further, the CC50 at 48 h in series [5] amounted to 66.7 µg/mL (≈ 137 µM). Moreover, the “Ratio IC50” value with Influenza B virus [10] is above 4.

With `NC(=O)c1ncn([C@@H]2O[C@H](CO)[C@@H](O)[C@H]2O)n1` [RIBAVIRIN], the IC50 in the series on Influenza A virus [1] worked out at 5.59 µg/mL (≈ 22.9 µM); with Influenza A virus [2], 1.92 µg/mL (≈ 7.86 µM); with Influenza B virus [6] it was 3.27 µg/mL (≈ 13.4 µM); with Influenza B virus [7] it was 7.84 µg/mL (≈ 32.1 µM). The selectivity ratio in [3] was determined as 820; in series [4], 206; in series [8], 213; in series [9] it was 185.

The values above are taken from ChEMBL document CHEMBL3124823, “1,2,3-Triazole-containing derivatives of rupestonic acid: click-chemical synthesis and antiviral activities against influenza viruses” (Eur J Med Chem, 2014).
